According to ChEMBL document CHEMBL3407388, “Synthesis, anticancer activity and molecular docking studies on a series of heterocyclic trans-cyanocombretastatin analogues as antitubulin agents” (2015):

Legend:
[1] = system: CCRF-CEM; assay: Cytotoxicity against human CCRF-CEM cells assessed as growth inhibition after 48 hrs by SRB assay; assay type: functional
Summary of the method: (§1)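 NCI 60-cell panel; compounds passing a single-dose screen (10−5 M, 48 h) were tested at five 10-fold dilutions (10−4 to 10−8 M) with 48 h drug exposure. GI50 is the molar concentration giving 50% reduction in net cell growth relative to cell numbers on day 0.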

[2] = system: A549; assay: Cytotoxicity against human A549 cells assessed as growth inhibition after 48 hrs by SRB assay; assay type: functional; settings: A549, 48 h; summary of the method: as §1
[3] = system: HOP-62; assay: Cytotoxicity against human HOP62 cells assessed as growth inhibition after 48 hrs by SRB assay; assay type: functional; settings: HOP-62, 48 h; summary of the method: as §1
[4] = system: HOP-92; assay: Cytotoxicity against human HOP92 cells assessed as growth inhibition after 48 hrs by SRB assay; assay type: functional; settings: HOP-92, 48 h; summary of the method: as §1
[5] = system: NCI-H322M; assay: Cytotoxicity against human NCI-H322M cells assessed as growth inhibition after 48 hrs by SRB assay; assay type: functional; summary of the method: as §1
[6] = system: NCI-H522; assay: Cytotoxicity against human NCI-H522 cells assessed as growth inhibition after 48 hrs by SRB assay; assay type: functional; settings: NCI-H522, 48 h; summary of the method: as §1
[7] = Cytotoxicity against human HCT116 cells assessed as growth inhibition after 48 hrs by SRB assay; assay type: functional; settings: HCT-116, 48 h; summary of the method: as §1
[8] = system: SNB-75; assay: Cytotoxicity against human SNB75 cells assessed as growth inhibition after 48 hrs by SRB assay; assay type: functional; settings: SNB-75, 48 h
[9] = system: SK-MEL-2; assay: Cytotoxicity against human SK-MEL-2 cells assessed as growth inhibition after 48 hrs by SRB assay; assay type: functional; settings: SK-MEL-2, 48 h; summary of the method: as §1
[10] = system: SK-MEL-28; assay: Cytotoxicity against human SK-MEL-28 cells assessed as growth inhibition after 48 hrs by SRB assay; assay type: functional; settings: SK-MEL-28, 48 h; summary of the method: as §1
[11] = Cytotoxicity against human UACC257 cells assessed as growth inhibition after 48 hrs by SRB assay; assay type: functional; settings: UACC-257, 48 h
[12] = system: ACHN; assay: Cytotoxicity against human ACHN cells assessed as growth inhibition after 48 hrs by SRB assay; assay type: functional; summary of the method: as §1
[13] = system: T47D; assay: Cytotoxicity against human T47D cells assessed as growth inhibition after 48 hrs by SRB assay; assay type: functional
[14] = system: MDA-MB-468; assay: Cytotoxicity against human MDA-MB-468 cells assessed as growth inhibition after 48 hrs by SRB assay; assay type: functional; settings: MDA-MB-468, 48 h; summary of the method: as §1
[15] = system: MV4-11; assay: Anti-leukemic activity against human MV4-11 cells assessed as cell dead after 24 to 48 hrs by annexin V-FITC/7-AAD staining-based flow cytometric analysis; assay type: functional; settings: read-out: LD50 (the source's name)
Summary of the method: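 MV4-11 cells grown in IMDM with 10% FBS, penicillin and streptomycin, seeded at 5 × 10^5/ml and treated. At 24 and 48 h they were stained with annexin V-FITC plus 1 μg/ml 7-AAD. Percent dead cells (annexin V+) was read by flow cytometry and expressed relative to the DMSO vehicle control.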

[16] = system: SR; assay: Cytotoxicity against human SR cells assessed as growth inhibition after 48 hrs by SRB assay; assay type: functional
[17] = Cytotoxicity against human EKVX cells assessed as growth inhibition after 48 hrs by SRB assay; assay type: functional; summary of the method: as §1
[18] = system: Malme-3M; assay: Cytotoxicity against human MALME-3M cells assessed as growth inhibition after 48 hrs by SRB assay; assay type: functional; summary of the method: as §1
[19] = target: Tubulin (Homo sapiens) (UniProt P68371+Q9H4B7+P0DPH7+P68366+Q13509+Q71U36+P04350+Q3ZCM7+P07437+P68363+Q9BQE3+Q6PEY2+Q13885+Q9BVA1+Q9BUF5); assay: Inhibition of tubulin polymerization in human MV4-11 cells at 50 nM after 2 hrs by immunoblot analysis relative to control; assay type: cell-based
Summary of the method: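 MV4-11 AML cells were exposed for 2 h to 25, 50 or 100 nM compound. Free tubulin (supernatant) and polymerized tubulin (pellet) were separated and detected by anti-tubulin immunoblot.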

COc1cc(/C(C#N)=C/c2cc3ccccc3n2Cc2ccc(C#N)cc2)cc(OC)c1OC
GI50 [1]: 136 nM
GI50 [2]: 76 nM
GI50 [3]: 92 nM
GI50 [4]: 77 nM
GI50 [5]: 465 nM
GI50 [6]: 33 nM
GI50 [7]: 47 nM
GI50 [8]: 39 nM
GI50 [9]: 528 nM
GI50 [10]: 161 nM
GI50 [11]: 0.062 µM
GI50 [12]: 79 nM
GI50 [13]: 95200 nM
GI50 [14]: 41 nM
CC50 [15]: 369 nM

COc1cc(/C(C#N)=C/c2cc3ccccc3o2)cc(OC)c1OC
GI50 [1]: 24 nM
GI50 [16]: < 10 nM
GI50 [2]: < 10 nM
GI50 [17]: 59 nM
GI50 [3]: < 10 nM
GI50 [4]: < 10 nM
GI50 [5]: < 10 nM
GI50 [6]: < 10 nM
GI50 [7]: < 10 nM
GI50 [8]: < 10 nM
GI50 [18]: 59.9 µM
GI50 [9]: < 10 nM
GI50 [10]: < 10 nM
GI50 [11]: 63.2 µM
GI50 [12]: 217 nM
GI50 [13]: 4340 nM
GI50 [14]: 22 nM
CC50 [15]: 47 nM
inhibition [19]: > 50%

COc1cc(/C(C#N)=C/c2cc3ccccc3[nH]2)cc(OC)c1OC
GI50 [1]: 17 nM
GI50 [16]: < 10 nM
GI50 [2]: < 10 nM
GI50 [17]: 1160 nM
GI50 [3]: < 10 nM
GI50 [4]: < 10 nM
GI50 [6]: < 10 nM
GI50 [7]: < 10 nM
GI50 [8]: < 10 nM
GI50 [18]: 8.28 µM
GI50 [9]: < 10 nM
GI50 [11]: 1.06 µM
GI50 [12]: < 10 nM
GI50 [13]: 2500 nM
GI50 [14]: 22 nM
CC50 [15]: 44 nM
inhibition [19]: > 50%

COc1ccc(/C(C#N)=C/c2cc3ccccc3o2)cc1OC
GI50 [1]: 777 nM
GI50 [16]: 470 nM
GI50 [2]: 520 nM
GI50 [3]: 2290 nM
GI50 [4]: 1130 nM
GI50 [5]: 6180 nM
GI50 [6]: 438 nM
GI50 [7]: 418 nM
GI50 [8]: 1780 nM
GI50 [18]: 0.629 µM
GI50 [9]: 487 nM
GI50 [10]: 3510 nM
GI50 [11]: 18 µM
GI50 [12]: 12400 nM
GI50 [13]: 996 nM
GI50 [14]: 421 nM
CC50 [15]: > 20000 nM

COc1ccc(/C(C#N)=C/c2c[nH]c3ccccc23)cc1OC
GI50 [1]: 2740 nM
GI50 [16]: 1450 nM
GI50 [2]: 5160 nM
GI50 [17]: 18500 nM
GI50 [3]: 8690 nM
GI50 [4]: 5260 nM
GI50 [5]: 24300 nM
GI50 [6]: 3050 nM
GI50 [7]: 35500 nM
GI50 [8]: 6040 nM
GI50 [18]: 9.91 µM
GI50 [9]: 4700 nM
GI50 [10]: 6250 nM
GI50 [11]: 11.9 µM
GI50 [12]: 23700 nM
GI50 [13]: 6830 nM
CC50 [15]: > 20000 nM

COc1cc(/C(C#N)=C/c2coc3ccccc23)cc(OC)c1OC
GI50 [1]: 1410 nM
GI50 [16]: 681 nM
GI50 [2]: 665 nM
GI50 [3]: 6980 nM
GI50 [4]: 3020 nM
GI50 [5]: 19100 nM
GI50 [6]: 261 nM
GI50 [7]: 517 nM
GI50 [8]: 769 nM
GI50 [18]: 0.868 µM
GI50 [9]: 304 nM
GI50 [10]: 1610 nM
GI50 [12]: 1940 nM
GI50 [13]: 811 nM
GI50 [14]: 237 nM
CC50 [15]: 4530 nM

COc1cc(/C(C#N)=C/c2nc3ccccc3s2)cc(OC)c1OC
GI50 [1]: 55 nM
GI50 [16]: 107 nM
GI50 [2]: 379 nM
GI50 [3]: 1930 nM
GI50 [5]: 2290 nM
GI50 [6]: 22 nM
GI50 [7]: 52 nM
GI50 [8]: 145 nM
GI50 [18]: 0.515 µM
GI50 [9]: 287 nM
GI50 [10]: 1810 nM
GI50 [11]: > 100 µM
GI50 [12]: 89 nM
GI50 [14]: 84 nM
CC50 [15]: 233 nM

COc1cc(/C(C#N)=C/c2c[nH]c3ccccc23)cc(OC)c1OC
GI50 [1]: 58 nM
GI50 [16]: 22 nM
GI50 [2]: 78 nM
GI50 [17]: 596 nM
GI50 [3]: 82 nM
GI50 [4]: 1010 nM
GI50 [6]: 37 nM
GI50 [7]: 48 nM
GI50 [8]: 42 nM
GI50 [18]: 12.5 µM
GI50 [10]: 90 nM
GI50 [11]: 11.3 µM
GI50 [12]: 1760 nM
GI50 [13]: 58 nM
GI50 [14]: 41 nM
CC50 [15]: 565 nM

COc1cc(OC)cc(/C(C#N)=C/c2nc3ccccc3s2)c1
GI50 [16]: 402 nM
GI50 [3]: 3350 nM
GI50 [4]: 534 nM
GI50 [5]: > 10000 nM
GI50 [7]: 404 nM
GI50 [8]: 2130 nM
GI50 [18]: 0.699 µM
GI50 [9]: 958 nM
GI50 [10]: 1980 nM
GI50 [12]: 518 nM
GI50 [13]: 1180 nM
GI50 [14]: 2040 nM
CC50 [15]: 4340 nM

COc1ccc(/C(C#N)=C/c2cc3ccccc3[nH]2)cc1OC
GI50 [1]: 62 nM
GI50 [16]: 42 nM
GI50 [2]: 114 nM
GI50 [17]: 307 nM
GI50 [4]: 58 nM
GI50 [5]: 735 nM
GI50 [6]: 49 nM
GI50 [7]: 44 nM
GI50 [8]: 36 nM
GI50 [9]: 312 nM
GI50 [10]: 1940 nM
GI50 [11]: 27 µM
GI50 [12]: 82 nM
GI50 [13]: 573 nM
GI50 [14]: 350 nM

COc1cc(OC)cc(/C(C#N)=C/c2c[nH]c3ccccc23)c1
GI50 [1]: 42 nM
GI50 [16]: 33 nM
GI50 [2]: 61 nM
GI50 [17]: 478 nM
GI50 [3]: 273 nM
GI50 [4]: 68 nM
GI50 [6]: 27 nM
GI50 [7]: 42 nM
GI50 [8]: 34 nM
GI50 [9]: 51 nM
GI50 [10]: 81 nM
GI50 [14]: 51 nM
CC50 [15]: 375 nM

COc1ccc2[nH]cc(/C=C(\C#N)c3cc(OC)c(OC)c(OC)c3)c2c1
GI50 [1]: 64 nM
GI50 [16]: 27 nM
GI50 [2]: 86 nM
GI50 [17]: 485 nM
GI50 [3]: 133 nM
GI50 [4]: 83 nM
GI50 [5]: 44 nM
GI50 [6]: 86 nM
GI50 [7]: 45 nM
GI50 [8]: 43 nM
GI50 [18]: 5.85 µM
GI50 [10]: 92 nM
GI50 [11]: 10.7 µM
GI50 [12]: 1660 nM
GI50 [13]: 65 nM
GI50 [14]: 35 nM
CC50 [15]: 467 nM
